Test results published in ChEMBL document CHEMBL1123369, “Synthesis and structure-activity relationships of new arylfluoronaphthyridine antibacterial agents” (1986).
Converted amounts (≈) assume the structure as drawn.

Assays:
Format in all cases: functional
[1] = test system: Acinetobacter sp.; test: In vitro antibacterial activity against Acinetobacter species CMX669
How it was run: (§1)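 Twofold agar dilution in brain-heart infusion agar, test range 200 to 0.005 µg/mL, made from a 2000 µg/mL stock. Organisms grown overnight in BHI broth at 36 °C. About 10⁴ organisms inoculated per plate, then incubated 18 h at 36 °C. MIC taken as the lowest concentration giving no visible growth.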

[2] = test system: Escherichia coli; test: In vitro antibacterial activity against Escherichia coli Juhl; how it was run: as §1
[3] = test system: Klebsiella aerogenes; test: In vitro antibacterial activity against Enterobacter aerogenes ATCC 13048; how it was run: as §1
[4] = test system: Klebsiella pneumoniae; test: In vitro antibacterial activity against Klebsiella pneumoniae 8045; how it was run: as §1
[5] = test system: Mus musculus; test: In vivo dose(po) inhibiting systemic infections caused by Escherichia coli Juhl in mice.
How it was run: (§2)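 CF-1 female mice, about 20 g. Infected ip with 0.5 mL of an 18-h BHI culture diluted in 5% hog gastric mucin to 100× LD₅₀. LD₅₀ set by 10-fold dilutions (Reed–Muench, day 6). Compound given in water or dilute NaOH, sc or po, total dose split at 1 and 5 h post-infection. At least 3 dose levels, 10 mice each. Deaths followed 6 days. ED₅₀ from day-6 cumulative mortality by trimmed Logit, with 95% confidence limits.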

[6] = test system: Mus musculus; test: In vivo dose(po) inhibiting systemic infections caused by Pseudomonas aeruginosa 5007 in mice.; how it was run: as §2
[7] = test system: Mus musculus; test: In vivo dose(po) inhibiting systemic infections caused by Staphylococcus aureus NCTC 10649 in mice.; how it was run: as §2
[8] = test system: Mus musculus; test: In vivo dose(sc) inhibiting systemic infections caused by Pseudomonas aeruginosa 5007 in mice.; how it was run: as §2
[9] = test system: Mus musculus; test: In vivo dose(sc) inhibiting systemic infections caused by Staphylococcus aureus NCTC 10649 in mice.; how it was run: as §2
[10] = test system: Mus musculus; test: In vivo antibacterial activity against systemic infection caused by Escherichia coli Juhl in mice.; how it was run: as §2
[11] = test system: Mus musculus; test: In vivo antibacterial activity against systemic infection caused by Pseudomonas aeruginosa 5007 in mice.; how it was run: as §2
[12] = test system: Mus musculus; test: In vivo antibacterial activity against systemic infection caused by Staphylococcus aureus NCTC 10649 in mice.; how it was run: as §2
[13] = test system: Pseudomonas aeruginosa; test: compound was evaluated in vitro for the antibacterial activity against Pseudomonas aeruginosa 5007; how it was run: as §1
[14] = test system: Pseudomonas aeruginosa; test: In vitro antibacterial activity against Pseudomonas aeruginosa K799/WT; how it was run: as §1
[15] = test system: Streptococcus pyogenes; test: In vitro antibacterial activity against Streptococcus pyogenes 930; how it was run: as §1
[16] = test system: Staphylococcus aureus; test: In vitro antibacterial activity against Staphylococcus aureus ATCC 6538P; how it was run: as §1
[17] = test system: Enterococcus faecium; test: In vitro antibacterial activity against Streptococcus faecium ATCC 8043; how it was run: as §1
[18] = test system: Staphylococcus aureus; test: In vitro antibacterial activity against Staphylococcus aureus CMX 686B; how it was run: as §1
[19] = test system: Staphylococcus epidermidis; test: In vitro antibacterial activity against Staphylococcus epidermidis 3519; how it was run: as §1
[20] = test system: Mus musculus; test: In vivo dose(sc) inhibiting systemic infections caused by Escherichia coli Juhl in mice.; how it was run: as §2
[21] = test system: Pseudomonas aeruginosa; test: In vitro antibacterial activity against Pseudomonas aeruginosa 5007; how it was run: as §1
[22] = test system: Mus musculus; test: In vivo antibacterial activity against systemic infection caused by Escherichia coli juhl in mice.; how it was run: as §2
[23] = test system: Mus musculus; test: In vivo dose(po) inhibiting systemic infections caused by Escherichia coli Juhl in mice; how it was run: as §2
[24] = test system: Mus musculus; test: In vivo dose(po) inhibiting systemic infections caused by Pseudomonas aeruginosa 5007 in mice; how it was run: as §2
[25] = test system: Mus musculus; test: In vivo dose(po) inhibiting systemic infections caused by Staphylococcus aureus NCTC 10649 in mice; how it was run: as §2
[26] = test system: Mus musculus; test: In vivo dose(sc) inhibiting systemic infections caused by Escherichia coli Juhl in mice
How it was run: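 Female CF-1 mice (~20 g) infected ip with 0.5 mL of 18-h BHI culture of E. coli Juhl diluted in 5% (w/v) hog gastric mucin to 100 times LD50 (LD50 from 10-fold dilutions, day-6 mortality, Reed-Muench). Compound dissolved in water (HCl salt) or dilute NaOH then water, given sc split equally at 1 and 5 h post-infection. 10 mice per dose, ≥3 doses. Deaths recorded 6 days; ED50 from day-6 cumulative mortality by trimmed Logit.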

[27] = test system: Mus musculus; test: In vivo dose(sc) inhibiting systemic infections caused by Pseudomonas aeruginosa 5007 in mice; how it was run: as §2
[28] = test system: Mus musculus; test: In vivo dose(sc) inhibiting systemic infections caused by Staphylococcus aureus NCTC 10649 in mice; how it was run: as §2
[29] = test system: Mus musculus; test: In vivo antibacterial activity against systemic infection caused by Pseudomonas aeruginosa 5007 in mice
[30] = test system: Mus musculus; test: In vivo antibacterial activity against systemic infection caused by Staphylococcus aureus NCTC 10649 in mice
[31] = test system: Mus musculus; test: In vivo antibacterial activity against systemic infection caused by Escherichia coli Juhl in mice; how it was run: as §2

| Compound | MIC [1] [µg/mL] | MIC [2] [µg/mL] | MIC [3] [µg/mL] | MIC [4] [µg/mL] | MIC [10] [µg/mL] | MIC [11] [µg/mL] | MIC [12] [µg/mL] | MIC [14] [µg/mL] | MIC [15] [µg/mL] | MIC [16] [µg/mL] | MIC [17] [µg/mL] | MIC [18] [µg/mL] | MIC [19] [µg/mL] | ED50 [5] [mg/kg] | ED50 [6] [mg/kg] | ED50 [7] [mg/kg] | ED50 [8] [mg/kg] | ED50 [9] [mg/kg] | ED50 [20] [mg/kg] | MIC [21] [µg/mL] | further results |
| --- | --- | --- | --- | --- | --- | --- | --- | --- | --- | --- | --- | --- | --- | --- | --- | --- | --- | --- | --- | --- | --- |
| O=C(O)c1cn(-c2ccc(F)cc2F)c2nc(N3CCNCC3)c(F)cc2c1=O | 0.39 (≈ 0.965 µM) | 0.05 (≈ 0.124 µM) | 0.2 (≈ 0.495 µM) | 0.05 (≈ 0.124 µM) | – | 0.39 (≈ 0.965 µM) | 0.12 (≈ 0.297 µM) | 0.39 (≈ 0.965 µM) | 0.78 (≈ 1.93 µM) | 0.2 (≈ 0.495 µM) | 0.78 (≈ 1.93 µM) | 0.2 (≈ 0.495 µM) | 0.39 (≈ 0.965 µM) | – | 7 | 2.4 | 4.6 | 0.6 | – | 0.39 (≈ 0.965 µM) | – |
| NC1CCN(c2nc3c(cc2F)c(=O)c(C(=O)O)cn3-c2ccc(F)cc2F)C1 (stereo not drawn) [TOSUFLOXACIN] | 0.1 (≈ 0.247 µM) | 0.02 (≈ 0.0495 µM) | 0.1 (≈ 0.247 µM) | 0.02 (≈ 0.0495 µM) | – | 0.2 (≈ 0.495 µM) | 0.03 (≈ 0.0742 µM) | 0.39 (≈ 0.965 µM) | 0.2 (≈ 0.495 µM) | 0.05 (≈ 0.124 µM) | 0.2 (≈ 0.495 µM) | 0.05 (≈ 0.124 µM) | 0.1 (≈ 0.247 µM) | 1.3 | 4.9 | 1.4 | 3.6 | 0.2 | 0.2 | 0.2 (≈ 0.495 µM) | MIC [22]: 0.02 µg/mL (≈ 0.0495 µM) |
| CC1CN(c2nc3c(cc2F)c(=O)c(C(=O)O)cn3-c2ccc(F)cc2F)CCN1 (stereo not drawn) | 0.39 (≈ 0.932 µM) | 0.1 (≈ 0.239 µM) | 3.1 (≈ 7.41 µM) | 0.2 (≈ 0.478 µM) | 0.1 (≈ 0.239 µM) | – | – | 1.56 (≈ 3.73 µM) | 1.56 (≈ 3.73 µM) | 0.2 (≈ 0.478 µM) | 3.1 (≈ 7.41 µM) | 0.39 (≈ 0.932 µM) | 0.78 (≈ 1.86 µM) | 3.9 | – | – | – | – | 1.4 | 1.56 (≈ 3.73 µM) | – |
| O=C(O)c1cn(C2CC2)c2cc(N3CCNCC3)c(F)cc2c1=O [CIPROFLOXACIN] | 1.56 (≈ 4.71 µM) | – | 0.05 (≈ 0.151 µM) | 0.02 (≈ 0.0604 µM) | – | – | – | 0.1 (≈ 0.302 µM) | 0.39 (≈ 1.18 µM) | 0.2 (≈ 0.604 µM) | 0.2 (≈ 0.604 µM) | 0.39 (≈ 1.18 µM) | 0.39 (≈ 1.18 µM) | – | – | – | – | – | – | 0.1 (≈ 0.302 µM) | ED50 [23]: 1.9 mg/kg; ED50 [24]: 13.3 mg/kg; ED50 [25]: 15.5 mg/kg; ED50 [26]: 0.2 mg/kg; ED50 [27]: 2.1 mg/kg; ED50 [28]: 1.6 mg/kg; MIC [29]: 0.1 µg/mL (≈ 0.302 µM); MIC [30]: 0.25 µg/mL (≈ 0.754 µM); MIC [31]: 0.02 µg/mL (≈ 0.0604 µM) |
| NC1CCN(c2nc3c(cc2F)c(=O)c(C(=O)O)cn3-c2ccc(F)cc2)C1 (stereo not drawn) | 0.1 (≈ 0.259 µM) | 0.05 (≈ 0.129 µM) | 0.1 (≈ 0.259 µM) | 0.05 (≈ 0.129 µM) | – | 0.1 (≈ 0.259 µM) | 0.06 (≈ 0.155 µM) | 0.2 (≈ 0.518 µM) | 0.2 (≈ 0.518 µM) | 0.5 (≈ 1.29 µM) | 0.39 (≈ 1.01 µM) | 0.1 (≈ 0.259 µM) | 0.1 (≈ 0.259 µM) | – | 18.2 | 1.6 | 7.4 | 0.5 | – | 0.1 (≈ 0.259 µM) | – |

More lines, main results first:

| MIC [1] [µg/mL] | MIC [2] [µg/mL] | MIC [3] [µg/mL] | MIC [4] [µg/mL] | MIC [10] [µg/mL] | MIC [11] [µg/mL] | MIC [12] [µg/mL] | MIC [14] [µg/mL] | MIC [15] [µg/mL] | MIC [16] [µg/mL] | MIC [17] [µg/mL] | MIC [18] [µg/mL] | MIC [19] [µg/mL] | Compound | ED50 [5] [mg/kg] | ED50 [6] [mg/kg] | ED50 [7] [mg/kg] | ED50 [8] [mg/kg] | ED50 [9] [mg/kg] | ED50 [20] [mg/kg] | MIC [21] [µg/mL] | further results |
| --- | --- | --- | --- | --- | --- | --- | --- | --- | --- | --- | --- | --- | --- | --- | --- | --- | --- | --- | --- | --- | --- |
| 0.39 (≈ 1.01 µM) | 0.05 (≈ 0.129 µM) | 0.1 (≈ 0.259 µM) | 0.1 (≈ 0.259 µM) | 0.05 (≈ 0.129 µM) | 0.39 (≈ 1.01 µM) | 0.25 (≈ 0.647 µM) | 0.39 (≈ 1.01 µM) | 1.56 (≈ 4.04 µM) | 0.39 (≈ 1.01 µM) | 3.1 (≈ 8.02 µM) | 0.39 (≈ 1.01 µM) | 0.78 (≈ 2.02 µM) | O=C(O)c1cn(-c2ccc(F)cc2)c2nc(N3CCNCC3)c(F)cc2c1=O | 2.8 | 19.9 | 7.5 | 6.9 | 1.6 | 1 | – | MIC [13]: 0.39 µg/mL (≈ 1.01 µM) |
| 0.2 | 0.05 | 0.2 | 0.02 | 0.05 | 0.39 | 0.12 | 0.39 | 0.78 | 0.2 | 1.56 | 0.2 | 0.39 | Cl.O=C(O)c1cn(-c2ccc(F)cc2)c2cc(N3CCNCC3)c(F)cc2c1=O [SARAFLOXACIN HYDROCHLORIDE] | 4.3 | 21.4 | 6.5 | 1.6 | 1.6 | 0.6 | 0.39 | – |
| 0.2 (≈ 0.5 µM) | 0.2 (≈ 0.5 µM) | 0.2 (≈ 0.5 µM) | 0.1 (≈ 0.25 µM) | – | – | – | 1.56 (≈ 3.9 µM) | 3.1 (≈ 7.74 µM) | 0.2 (≈ 0.5 µM) | 3.1 (≈ 7.74 µM) | 0.2 (≈ 0.5 µM) | 0.39 (≈ 0.974 µM) | CN1CCN(c2nc3c(cc2F)c(=O)c(C(=O)O)cn3-c2ccc(F)cc2)CC1 | – | – | – | – | – | – | – | MIC [13]: 1.56 µg/mL (≈ 3.9 µM) |
